Assay results from ChEMBL document CHEMBL3862037 (J Med Chem, 2016).

What was measured:
[1] = molecular target: T1, Sodium-dependent dopamine transporter (Homo sapiens, UniProt Q01959); experiment: Displacement of [3H]WIN35,428 from wild type human DAT expressed in COS7 cell membranes incubated for >90 mins by radioligand binding assay; design: species or system COS-7
[2] = molecular target: T2, D(2) dopamine receptor (Homo sapiens, UniProt P14416); experiment: Antagonist activity at DRD2 (unknown origin) expressed in HEK293T cells transfected with Galphai1-RLuc8 and gamma2-GFP10 assessed as inhibition of quinpirole-induced Gi1 activation pre-incubated with quinpirole for 10 mins before compound incubation for 10 mins by BRET assay; assay type: cell-based, HEK-293T
Summary of the method: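 HEK-293T cells co-transfected with Flag-tagged D2 receptor, RLuc8-fused Gαi1, GFP10-fused Gγ and untagged Gβ, using constant total plasmid DNA at various partner ratios. Cells preincubated 10 min with 1 µM quinpirole, then 10 min with test compound. Read-out: BRET as fluorescence at 535 nm after 5 µM coelenterazine 400a.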

[3] = molecular target: T1, Sodium-dependent dopamine transporter; experiment: Inhibition of DAT (unknown origin) expressed in COS7 cells assessed as reduction in [3H]DA uptake incubated for 5 mins by beta-scintillation counting method; assay type: cell-based, COS-7
[4] = molecular target: T2, D(2) dopamine receptor; experiment: Displacement of [3H]N-methylspiperone from human D2R expressed in HEK293 cell membranes incubated for 1 hr by radioligand binding assay
Summary of the method: (§1)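 Membranes from HEK293 cells stably expressing human D2R (20 µg protein) or D4R (30 µg protein). Buffer: EBSS with 0.2 mM sodium metabisulfite and 0.4 nM [3H]N-methylspiperone. Test compound at 11 half-log dilutions (100 µM–100 pM or 10 µM–10 pM) in 30% DMSO vehicle. Incubated 1 h at room temperature; nonspecific binding with 10 µM butaclamol.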

[5] = Stability in mouse liver microsomes assessed as compound remaining at 10 uM in absence of NADPH regenerating system measured after 60 mins by LC/MS/MS method; assay type: ADME, microsome; settings: read-out: Stability
[6] = molecular target: T3, D(4) dopamine receptor (Homo sapiens, UniProt P21917); experiment: Displacement of [3H]N-methylspiperone from human D4R expressed in HEK293 cell membranes incubated for 1 hr by radioligand binding assay; summary of the method: as §1
T3 sequence (P21917 whole entry): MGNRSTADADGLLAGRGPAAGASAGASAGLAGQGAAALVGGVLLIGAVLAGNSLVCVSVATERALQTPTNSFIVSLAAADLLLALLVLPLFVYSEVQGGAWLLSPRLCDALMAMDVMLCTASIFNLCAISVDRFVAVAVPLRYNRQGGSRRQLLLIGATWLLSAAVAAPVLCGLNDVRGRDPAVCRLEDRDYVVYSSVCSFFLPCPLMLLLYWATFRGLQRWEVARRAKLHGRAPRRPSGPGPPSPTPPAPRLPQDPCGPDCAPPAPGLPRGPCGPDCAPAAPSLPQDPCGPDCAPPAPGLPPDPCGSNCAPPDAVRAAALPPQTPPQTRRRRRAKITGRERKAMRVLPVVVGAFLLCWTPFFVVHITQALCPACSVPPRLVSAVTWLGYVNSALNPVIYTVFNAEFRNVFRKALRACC

[7] = Displacement of [3H]WIN35,428 from human DAT Y156F mutant expressed in COS7 cell membranes incubated for >90 mins by radioligand binding assay; settings: cos-7
[8] = Stability in mouse liver microsomes assessed as compound remaining at 10 uM in presence of NADPH regenerating system measured up to 70 mins by LC/MS/MS method; assay type: ADME; settings: read-out: Stability
[9] = molecular target: D(3) dopamine receptor (Homo sapiens, UniProt P35462); experiment: Displacement of [3H]N-methylspiperone from human D3R expressed in HEK293 cell membranes incubated for 1 hr by radioligand binding assay
[10] = Stability in mouse liver microsomes assessed as half life at 10 uM in presence of NADPH regenerating system by LC/MS/MS method; assay type: ADME
Summary of the method: (§2)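 Mouse liver microsomes (0.5 mg/mL) in 100 mM potassium phosphate pH 7.4 with NADPH regenerating system. Compound at 10 µM final; testosterone as positive control. Parent compound loss followed over time by LC/MS/MS on a C18 column with formic acid/acetonitrile gradient.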

[11] = Induction of locomotor activity in C57BL/6J mouse assessed as increase in traveled distance every 10 mins at 10 mg/kg, ip; assay type: organism-based; settings: in vivo
[12] = Stability in mouse liver microsomes assessed as compound remaining at 10 uM in presence of NADPH regenerating system measured at 60 mins by LC/MS/MS method; assay type: ADME; settings: read-out: Stability; summary of the method: as §2
[13] = Induction of locomotor activity in C57BL/6J mouse assessed as increase in traveled distance every 10 mins at 10 to 30 mg/kg, ip; assay type: organism-based; settings: in vivo
[14] = Induction of locomotor activity in C57BL/6J mouse assessed as increase in traveled distance every 10 mins at 3 and 10 mg/kg, ip; assay type: organism-based; settings: in vivo

T1 sequence (Q01959 whole entry): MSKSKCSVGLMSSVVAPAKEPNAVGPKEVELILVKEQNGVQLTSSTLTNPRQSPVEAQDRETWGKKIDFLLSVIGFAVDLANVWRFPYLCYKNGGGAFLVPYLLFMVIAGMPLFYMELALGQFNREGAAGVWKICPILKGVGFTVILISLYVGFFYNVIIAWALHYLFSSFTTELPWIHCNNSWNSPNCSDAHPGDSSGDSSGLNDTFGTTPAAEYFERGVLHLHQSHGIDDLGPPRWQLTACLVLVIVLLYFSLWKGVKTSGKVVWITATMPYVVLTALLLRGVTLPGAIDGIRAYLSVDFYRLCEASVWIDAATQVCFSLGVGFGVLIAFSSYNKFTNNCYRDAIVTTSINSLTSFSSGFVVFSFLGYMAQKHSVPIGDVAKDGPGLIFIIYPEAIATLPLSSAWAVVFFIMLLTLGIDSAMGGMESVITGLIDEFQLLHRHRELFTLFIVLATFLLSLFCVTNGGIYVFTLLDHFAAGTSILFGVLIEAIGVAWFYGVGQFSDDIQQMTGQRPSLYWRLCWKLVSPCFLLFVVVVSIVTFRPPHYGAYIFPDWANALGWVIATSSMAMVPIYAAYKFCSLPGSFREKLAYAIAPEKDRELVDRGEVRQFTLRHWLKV
T2 sequence (P14416 whole entry, the tested form may be a part): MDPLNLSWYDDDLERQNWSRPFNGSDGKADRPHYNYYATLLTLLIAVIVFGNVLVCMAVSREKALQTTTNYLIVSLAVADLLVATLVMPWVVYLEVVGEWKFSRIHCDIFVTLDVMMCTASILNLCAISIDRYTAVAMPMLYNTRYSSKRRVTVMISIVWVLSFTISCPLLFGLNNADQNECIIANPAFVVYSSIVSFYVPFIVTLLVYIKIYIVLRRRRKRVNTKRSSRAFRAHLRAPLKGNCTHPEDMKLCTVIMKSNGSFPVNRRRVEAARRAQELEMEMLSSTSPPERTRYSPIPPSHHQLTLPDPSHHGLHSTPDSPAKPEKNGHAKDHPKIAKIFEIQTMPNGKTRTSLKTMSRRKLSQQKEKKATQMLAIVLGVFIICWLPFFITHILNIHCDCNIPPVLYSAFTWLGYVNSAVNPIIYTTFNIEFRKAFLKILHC
Sequence of D(3) dopamine receptor (P35462 whole entry): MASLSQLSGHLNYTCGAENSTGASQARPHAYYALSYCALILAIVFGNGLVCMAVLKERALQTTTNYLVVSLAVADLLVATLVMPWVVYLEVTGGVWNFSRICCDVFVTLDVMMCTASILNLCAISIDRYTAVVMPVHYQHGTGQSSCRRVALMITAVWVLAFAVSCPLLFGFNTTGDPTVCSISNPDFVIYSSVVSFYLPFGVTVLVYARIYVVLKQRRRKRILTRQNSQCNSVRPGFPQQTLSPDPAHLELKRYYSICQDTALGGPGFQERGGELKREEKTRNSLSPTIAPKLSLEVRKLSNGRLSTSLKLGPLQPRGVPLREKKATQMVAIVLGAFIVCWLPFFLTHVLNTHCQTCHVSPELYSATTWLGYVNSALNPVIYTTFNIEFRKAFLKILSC

Compound CC(O)CN1CCN(CCSC(c2ccc(F)cc2)c2ccc(F)cc2)CC1 (stereo not drawn) has a Ki [1] of 101 nM, an IC50 [2] of over 10000 nM and a Ki [3] of 200 nM. The Ki [4] was 693 nM, the remaining at 1 h, 10 µM [5] was over 95% and the Ki [6] was 6300 nM. For the same compound, the Ki [7] was 267 nM, the remaining at 70 min, 10 µM [8] was 50% and the Ki [9] was 424 nM. It also gave a half-life at 10 µM ([10]; liver microsomes) of 1 h.

In the case of [O-][S+](CCN1CCN(CC(O)Cc2ccccc2)CC1)C(c1ccc(F)cc1)c1ccc(F)cc1 (stereo not drawn), the Ki [1] is reported as 6.5 nM, the IC50 [2] is reported as over 10000 nM and the Activity [11] is reported as “Non-Toxic”. For the same compound, the Ki [3] was 12 nM, the Ki [4] was 78.6 nM and the remaining at 1 h, 10 µM [5] was over 95%. It also gave a remaining at 1 h, 10 µM [12] of 4%, a Ki [6] of 1750 nM and a Ki [7] of 97 nM. For the same compound, the Ki [9] was 652 nM, the Activity [13] was “Dose-dependent effect” and the t1/2 ([10]; microsomes, 10 µM) was 0.217 h.

In the case of COC(=O)[C@H]1[C@@H](OC(=O)c2ccccc2)C[C@@H]2CC[C@H]1N2C [COCAINE], the Activity [14] is reported as “Dose-dependent effect”.
